Values after ≈ are worked out from the molar mass of the structure shown. Active and inactive are the calls of the source. No cut-off for these calls is given here.
Columns and labels:
[1] = molecular target: Bcl-2-like protein 1 (Homo sapiens, UniProt Q07817); experiment: Binding affinity to Bcl-xL (unknown origin)
[2] = molecular target: T1, Induced myeloid leukemia cell differentiation protein Mcl-1 (Homo sapiens, UniProt Q07820); experiment: Binding affinity to his-tagged Mcl-1 (unknown origin) expressed in Escherichia coli BL21 (DE3) cells by ITC analysis
Procedure, shortened: (§1)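 Isothermal titration calorimetry at 25 °C in 20 mM Tris pH 8.0, 150 mM NaCl, 1% DMSO; twelve 3 μL injections of 300 μM ligand into 30 μM protein. Heats corrected against buffer-only titrations run the same way, and Kd obtained by integrating the raw data and fitting to a one-site model.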

[3] = molecular target: Induced myeloid leukemia cell differentiation protein Mcl-1 (Homo sapiens, UniProt Q07820, R263A); experiment: Binding affinity to his-tagged Mcl-1 R263A mutant (unknown origin) expressed in Escherichia coli BL21 (DE3) cells by ITC analysis; procedure, shortened: as §1
[4] = molecular target: T1, Induced myeloid leukemia cell differentiation protein Mcl-1; experiment: Binding affinity to Mcl-1 (unknown origin) by two-dimensional [15N/1H] NMR analysis
[5] = system: NCI-H23; experiment: Induction of apoptosis in human NCI-H23 cells after 48 hrs by annexin V flow cytometry; assay type: functional, cell-based; details: NCI-H23, 48 h
Procedure, shortened: (§2)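 Cells exposed to graded concentrations of ligand for 48 h; percentage of apoptotic cells measured by Annexin V flow cytometry, and IC50 taken from the concentration–response.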

[6] = system: NCI-H23; experiment: Ratio of IC50 for human HL60 cells to IC50 for human NCI-H23 cells; assay type: functional
[7] = system: HL-60; experiment: Induction of apoptosis in human HL60 cells after 48 hrs by annexin V flow cytometry; assay type: functional, cell-based; details: HL-60, 48 h; procedure, shortened: as §2
[8] = system: H22; experiment: Induction of apoptosis in mouse H22 cells after 48 hrs by annexin V flow cytometry; assay type: functional, cell-based; details: H22, 48 h; procedure, shortened: as §2
[9] = molecular target: Apoptosis regulator Bcl-2 (Homo sapiens) (UniProt P10415); experiment: Binding affinity to recombinant human Bcl-2
[10] = system: MCF7; experiment: Induction of apoptosis in human MCF7 cells after 48 hrs by annexin V flow cytometry; assay type: functional, cell-based; details: MCF7, 48 h; procedure, shortened: as §2
[11] = Solubility of the compound in 100 % ethanol by HPLC analysis; assay type: physicochemical
[12] = Solubility of the compound in 9:1 ratio of water:ethanol by HPLC analysis; assay type: physicochemical; details: 9:1 water:ethanol

T1 sequence (Q07820 whole entry): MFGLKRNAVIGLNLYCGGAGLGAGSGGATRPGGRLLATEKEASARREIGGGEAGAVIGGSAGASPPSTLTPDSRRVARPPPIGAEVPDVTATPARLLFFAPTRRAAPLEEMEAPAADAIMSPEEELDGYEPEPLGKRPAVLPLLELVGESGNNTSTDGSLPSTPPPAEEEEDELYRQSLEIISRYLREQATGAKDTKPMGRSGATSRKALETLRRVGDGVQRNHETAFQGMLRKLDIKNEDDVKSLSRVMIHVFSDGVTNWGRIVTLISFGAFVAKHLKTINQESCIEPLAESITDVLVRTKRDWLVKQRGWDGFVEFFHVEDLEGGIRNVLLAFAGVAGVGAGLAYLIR
Bcl-2-like protein 1, sequence (Q07817 whole entry): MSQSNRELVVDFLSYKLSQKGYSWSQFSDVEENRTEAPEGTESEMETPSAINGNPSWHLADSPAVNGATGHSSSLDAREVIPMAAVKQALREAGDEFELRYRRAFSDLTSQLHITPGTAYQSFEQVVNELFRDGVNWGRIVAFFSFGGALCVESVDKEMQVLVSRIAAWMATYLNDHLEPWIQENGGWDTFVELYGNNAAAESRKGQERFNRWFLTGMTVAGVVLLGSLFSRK
Induced myeloid leukemia cell differentiation protein Mcl-1 (Homo sapiens, UniProt Q07820, R263A), sequence (Q07820 whole entry R263A): as the sequence (Q07820 whole entry) above, with R263A counted along it
Apoptosis regulator Bcl-2 (Homo sapiens), sequence (P10415 whole entry): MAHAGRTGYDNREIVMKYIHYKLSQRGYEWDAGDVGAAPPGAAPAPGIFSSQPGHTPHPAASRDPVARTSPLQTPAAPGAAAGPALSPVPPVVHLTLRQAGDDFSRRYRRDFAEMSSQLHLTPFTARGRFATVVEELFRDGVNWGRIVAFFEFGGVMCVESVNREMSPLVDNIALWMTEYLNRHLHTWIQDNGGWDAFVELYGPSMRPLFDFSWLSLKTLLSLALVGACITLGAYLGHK

Row | Compound | Kd ([2]; read-out: Kd) | Kd ([2]; read-out: pKd (converted)) | other results
1 | CCCC(CSc1ccccc1)Nc1ccc(S(=O)(=O)NC(=O)c2ccc(N3CCN(Cc4ccccc4-c4ccc(Cl)cc4)CC3)cc2)cc1[N+](=O)[O-] (configuration not stated) | – | – | Ki [1]: 0.021 µM
2 | NC(=O)c1ccccc1C(=O)c1ccc(Sc2ccc(Cl)cc2)c([N+](=O)[O-])c1 | – | – | Ki [1]: 0.5 µM
3 | N#CC1=C2C(=NC1=O)c1cccc3cccc2c13 | 1.83 µM | 1.82 µM | –
4 | COC1=CC(c2cc3ccccc3[nH]2)=N/C1=C/c1[nH]cc(C)c1C | – | – | Ki [1]: 4.69 µM
5 | C1CSCCN1 [THIOMORPHOLINE] | > 1000 µM | – | –
6 | N#CC(C#N)=c1c(=O)c2cccc3c(Oc4ccc(Cl)cc4)ccc1c32 | 4.24 µM | 4.27 µM | –
7 | O=C1C(=O)c2cccc3cccc1c23 [ACENAPHTHOQUINONE] | 325 µM | 324 µM | –
8 | N#CCC(N)=O [CYANOACETAMIDE] | 13.5 µM | 13.5 µM | Kd [3]: > 1000 µM
9 | COc1ccc(Oc2ccc3c(=C(C#N)C#N)c(=O)c4cccc2c43)cc1 | 4.93 µM | 4.9 µM | –
10 | CCC(C)(C)c1ccc(Oc2ccc3c(=C(C#N)C#N)c(=O)c4cccc2c43)cc1 | 1.45 µM | 1.45 µM | –
11 | O=C(Nc1cc(S(=O)(=O)c2ccc(Cl)cc2)ccc1Cl)c1cc(Cl)cc(Br)c1O | – | – | Ki [1]: 4.1 µM
12 | Cc1cc2c(C(C)C)c(O)c(O)c(C=O)c2c(O)c1-c1c(C)cc2c(C(C)C)c(O)c(O)c(C=O)c2c1O [GOSSYPOL] | 2.65 µM | 2.63 µM | –
13 | CC(C)c1ccc(Oc2ccc3c(=C(C#N)C#N)c(=O)c4cccc2c43)cc1 | 3.71 µM | 3.72 µM | –
14 | N#Cc1c(-c2ccc3c(c2)OCO3)cc(-c2ccccc2O)[nH]c1=O | – | – | Ki [1]: 5.1 µM

Continued, in another order:

Row | Kd ([2]; read-out: Kd) | Kd ([2]; read-out: pKd (converted)) | Compound | other results
15 | 6.65 µM | 6.61 µM | CCNC(=O)CC#N | –
16 | 1.06 µM | 1.07 µM | N#C/C(=C\C=C\c1ccccc1)C(N)=O | Kd [3]: 46.2 µM
17 | 52.3 µM | 52.5 µM | N#CC(C#N)=c1c(=O)c2cccc3cccc1c32 | Kd [3]: 51.4 µM
18 | 4.28 µM | 4.27 µM | CCCNC(=O)CC#N | –
19 | 1.58 µM | 1.58 µM | N#CCC(=O)NCc1ccccc1 | Kd [3]: 90.8 µM
20 | 8.27 µM | 8.32 µM | CNC(=O)CC#N | –
21 | 0.16 µM | 0.158 µM | N#C/C(=C\C=C\c1ccccc1)C(=O)NCc1ccccc1 | Activity [4]: Active; IC50 [5]: 0.38 µM; Ratio IC50 [6]: 100; IC50 [7]: 47.2 µM; IC50 [8]: 3.2 µM; Activity [9]: inactive; Kd [3]: 6.72 µM; IC50 [10]: 5.4 µM; solubility [11]: 4 mg/mL (≈ 13.9 mM); solubility [12]: 0.2 mg/mL
22 | 2.21 µM | 2.19 µM | N#C/C(=C\c1ccccc1)C(N)=O | –

Source: ChEMBL document CHEMBL2331511, “Novel soluble myeloid cell leukemia sequence 1 (Mcl-1) inhibitor (E,E)-2-(benzylaminocarbonyl)-3-styrylacrylonitrile (4g) developed using a fragment-based approach” (Eur J Med Chem, 2013)
